The source of these data is ChEMBL document CHEMBL1156827, “Benzimidazole derivatives as new serotonin 5-HT6 receptor antagonists. Molecular mechanisms of receptor inactivation” (J Med Chem, 2010).

Experiment [1] addresses T1, 5-hydroxytryptamine receptor 6 (Homo sapiens, UniProt P50406). Nature of the experiment: Displacement of [3H]LSD from human 5HT6 receptor expressed in HEK293 cells by liquid scintillation counting. It is filed as cell-based. In outline:
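Buffer: 50 mM Tris-HCl, 10 mM MgCl2, 0.5 mM EDTA, pH 7.4. Nonspecific binding was defined with 500 μM serotonin. Samples were filtered onto 0.5% PEI-soaked filters, washed with ice-cold Tris, and counted by scintillation. Screening was at 10^-6 M; six-point curves were run if displacement exceeded 50%. Ki by Cheng-Prusoff, 2-4 experiments.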
In general terms: In a radioligand displacement assay an active substance lowers the binding of a labelled ligand.

The target in experiment [2] is 5-hydroxytryptamine receptor 7 (Homo sapiens, UniProt P34969). Nature of the experiment: Displacement of [3H]LSD from human 5HT7 receptor expressed in HEK293 cells by liquid scintillation counting. It counts as cell-based. In outline:
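Purchased HEK-293 membranes expressing h5-HT7R were incubated with 3 nM [³H]LSD for 120 min at 27 °C. Buffer: 50 mM Tris-HCl, 10 mM MgSO4, 0.5 mM EDTA, pH 7.4. Nonspecific binding was defined with 25 μM clozapine. Samples were filtered onto 0.3% PEI-soaked filters, washed with ice-cold Tris, and counted by scintillation. Ki was derived from IC50 by Cheng-Prusoff.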

Experiment [3] deals with T1, 5-hydroxytryptamine receptor 6. Nature of the experiment: Agonist activity at human 5HT6 receptor expressed in COS7 cells assessed as stimulation of cAMP accumulation by HTRF assay. It is filed as functional, cell-based. The following applies: COS-7. Summed up:
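COS-7 cells transfected with human 5-HT6R cDNA, seeded 100000 cells/well, stimulated 24 h post-transfection for 10 min at 37 °C with each tested compound without 5-HT (agonist mode). cAMP quantified by HTRF; activity expressed as percentage of maximal effect obtained with serotonin alone. Three independent experiments in triplicate.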
On the technique in general: cAMP levels reflect the balance of adenylyl cyclase and phosphodiesterase activity.

For experiment [4] the target is unchanged. The experiment is described as follows: Antagonist activity at human 5HT6 receptor expressed in COS7 cells assessed as inhibition of serotonin-induced cAMP accumulation by HTRF assay. It is filed as functional, cell-based, COS-7. Summed up:
(§1)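 COS-7 cells were transfected with wild-type or mutant receptor cDNA and seeded at 100000 cells/well. At 24 h post-transfection, cells were stimulated for 10 min at 37 °C with eight concentrations of test ligand plus 100 μM 5-HT. cAMP was read by HTRF. Three independent experiments in triplicate, mean ± SEM.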

The target in experiment [5] is 5-hydroxytryptamine receptor 6 (Mus musculus, UniProt Q9R1C8, F287A). Nature of the experiment: Antagonist activity at mouse 5HT6 receptor F6.52A mutant expressed in COS7 cells assessed as inhibition of serotonin-induced cAMP accumulation by HTRF assay. It counts as functional, cell-based, COS-7. In outline:
(§2)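 COS-7 cells were transfected with wild-type or mutant receptor cDNA and seeded at 100000 cells/well. At 24 h post-transfection, cells were stimulated for 10 min at 37 °C with eight concentrations of test ligand plus 100 μM 5-HT. cAMP was read by HTRF. […] Three independent experiments in triplicate, mean ± SEM.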

Experiment [6] deals with 5-hydroxytryptamine receptor 6 (Mus musculus, UniProt Q9R1C8, W283A). The experiment is described as follows: Antagonist activity at mouse 5HT6 receptor W6.48A mutant expressed in COS7 cells assessed as inhibition of serotonin-induced cAMP accumulation by HTRF assay. It counts as functional, cell-based, COS-7. In outline:
as §2

Experiment [7] can be described thus: Antagonist activity at mouse 5HT6 receptor N6.55A mutant expressed in COS7 cells assessed as inhibition of serotonin-induced cAMP accumulation by HTRF assay. It is filed as functional, cell-based. As to conditions: cos-7. Summed up: as §2
Experiment [8] deals with 5-hydroxytryptamine receptor 6 (Mus musculus, UniProt Q9R1C8, C110A). Nature of the experiment: Antagonist activity at mouse 5HT6 receptor C3.36A mutant expressed in COS7 cells assessed as inhibition of serotonin-induced cAMP accumulation by HTRF assay. It counts as functional, cell-based, COS-7. In outline:
as §1

For experiment [9], the target named is 5-hydroxytryptamine receptor 6 (Mus musculus, UniProt Q9R1C8). The experiment is described as follows: Antagonist activity at mouse wild type 5HT6 receptor expressed in COS7 cells assessed as inhibition of serotonin-induced cAMP accumulation by HTRF assay. It is filed as functional, cell-based, COS-7. Summed up: as §1
5-hydroxytryptamine receptor 6 (Mus musculus, UniProt Q9R1C8), sequence (Q9R1C8 whole entry): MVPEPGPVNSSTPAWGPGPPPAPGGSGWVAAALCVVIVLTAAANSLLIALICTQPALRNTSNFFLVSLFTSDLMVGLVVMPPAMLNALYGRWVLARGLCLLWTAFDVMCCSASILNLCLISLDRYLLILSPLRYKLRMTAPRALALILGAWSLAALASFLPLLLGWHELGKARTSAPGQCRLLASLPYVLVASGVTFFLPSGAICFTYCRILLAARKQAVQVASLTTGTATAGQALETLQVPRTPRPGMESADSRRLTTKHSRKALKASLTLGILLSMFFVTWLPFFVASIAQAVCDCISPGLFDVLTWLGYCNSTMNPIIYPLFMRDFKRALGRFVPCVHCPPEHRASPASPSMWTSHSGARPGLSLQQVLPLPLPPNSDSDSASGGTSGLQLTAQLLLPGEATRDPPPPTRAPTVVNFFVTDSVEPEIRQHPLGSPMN

Activity calls are given as the source filed them. The calls are words filed in the database; no cut-off is given here. A value given as a limit tells only on which side of the number the result lay.

5-hydroxytryptamine receptor 7, sequence (P34969 whole entry): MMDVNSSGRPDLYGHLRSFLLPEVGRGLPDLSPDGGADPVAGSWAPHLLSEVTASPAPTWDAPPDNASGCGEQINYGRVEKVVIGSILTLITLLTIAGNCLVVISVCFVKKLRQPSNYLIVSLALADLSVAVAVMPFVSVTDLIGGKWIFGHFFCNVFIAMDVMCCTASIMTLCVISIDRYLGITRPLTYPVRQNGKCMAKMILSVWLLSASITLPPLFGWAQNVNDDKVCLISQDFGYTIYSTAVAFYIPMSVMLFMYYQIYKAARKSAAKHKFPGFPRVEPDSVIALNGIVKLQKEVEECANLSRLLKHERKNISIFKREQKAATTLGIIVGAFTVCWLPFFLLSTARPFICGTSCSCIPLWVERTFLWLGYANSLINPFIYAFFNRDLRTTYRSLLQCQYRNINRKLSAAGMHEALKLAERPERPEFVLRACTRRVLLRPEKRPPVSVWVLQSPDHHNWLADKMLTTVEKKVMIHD
T1 sequence (P50406 whole entry): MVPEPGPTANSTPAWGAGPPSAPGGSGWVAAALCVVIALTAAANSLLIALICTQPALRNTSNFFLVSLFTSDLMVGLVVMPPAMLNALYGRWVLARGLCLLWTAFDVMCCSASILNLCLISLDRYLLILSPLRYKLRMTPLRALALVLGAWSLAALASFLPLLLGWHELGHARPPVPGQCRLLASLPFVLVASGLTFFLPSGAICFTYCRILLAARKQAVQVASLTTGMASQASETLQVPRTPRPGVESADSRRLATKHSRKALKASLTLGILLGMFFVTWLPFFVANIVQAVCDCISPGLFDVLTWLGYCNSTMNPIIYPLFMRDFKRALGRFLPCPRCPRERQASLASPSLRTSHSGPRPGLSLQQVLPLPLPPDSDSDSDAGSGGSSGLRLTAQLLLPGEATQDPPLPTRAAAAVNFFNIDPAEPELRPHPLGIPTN
5-hydroxytryptamine receptor 6 (Mus musculus, UniProt Q9R1C8, F287A), sequence (Q9R1C8 whole entry F287A): as the sequence (Q9R1C8 whole entry) above, with F287A counted along it
5-hydroxytryptamine receptor 6 (Mus musculus, UniProt Q9R1C8, W283A), sequence (Q9R1C8 whole entry W283A): as the sequence (Q9R1C8 whole entry) above, with W283A counted along it
5-hydroxytryptamine receptor 6 (Mus musculus, UniProt Q9R1C8, C110A), sequence (Q9R1C8 whole entry C110A): as the sequence (Q9R1C8 whole entry) above, with C110A counted along it

On to `O=C(c1ccccc1)c1nc2c(N3CCNCC3)cccc2[nH]1`, for which the Ki in experiment [1] was > 1000 nM; in experiment [2], > 500 nM.

As to `CN1CCN(c2cccc3[nH]c(C(=O)c4ccc5ccccc5c4)nc23)CC1`, the inhibitory constant (Ki) in experiment [1] was > 1000 nM; in [2] it was > 500 nM.

Consider `CN1CCN(c2cccc3[nH]cnc23)CC1`, for which the inhibition constant Ki in experiment [1] is > 1000 nM.

Take `CN1CCN(c2ccc3[nH]c(C(=O)c4ccccc4)nc3c2)CC1`: the Ki was > 1000 nM in [1] and > 500 nM in [2].

For the compound `c1ccc(Cc2nc3c(N4CCNCC4)cccc3[nH]2)cc1`, the result in [3] was inactive. The inhibitory constant (Ki) in experiment [1] was 58 nM; in [4], 31 nM; in experiment [2], > 500 nM.

As for `CN1CCN(c2ccc3[nH]c(C(=O)c4ccc5ccccc5c4)nc3c2)CC1`, the inhibitory constant (Ki) was > 1000 nM in experiment [1] and > 500 nM in [2].

As for `CN1CCN(c2cccc3[nH]c(C(=O)c4ccccc4)nc23)CC1`, the Ki in [1] was > 1000 nM; in experiment [2], > 500 nM.

Turning to `c1ccc2c(Cc3nc4c(N5CCNCC5)cccc4[nH]3)cccc2c1`, the outcome in [3] was inactive. Moreover, the Ki was 16 nM in experiment [1], 16 nM in experiment [4] and > 500 nM in experiment [2].

Turning to `CN1CCN(c2ccc3[nH]c(Cc4ccccc4)nc3c2)CC1`, the inhibitory constant (Ki) is > 1000 nM in [1] and > 500 nM in [2].

Regarding `CN1CCN(c2cccc3[nH]c(Cc4cccc5ccccc45)nc23)CC1`, in [3], the result was inactive. Further, the Ki in experiment [1] is 36.2 nM; in experiment [4], 27 nM; in [2], > 500 nM.

On to `CN1CCN(c2ccc3[nH]c(Cc4cccc5ccccc45)nc3c2)CC1`, for which the inhibition constant Ki was > 1000 nM in experiment [1] and > 500 nM in experiment [2].

For `CN1CCN(c2ccc3[nH]c(C(=O)c4cccc5ccccc45)nc3c2)CC1`, the inhibition constant Ki was > 1000 nM in [1] and > 500 nM in [2].

In the case of `O=C(c1ccc2ccccc2c1)c1nc2cc(N3CCNCC3)ccc2[nH]1`, the inhibition constant (Ki) is > 1000 nM in [1] and > 500 nM in experiment [2].

`c1ccc2c(Cc3nc4ccc(N5CCNCC5)cc4[nH]3)cccc2c1`: the inhibitory constant (Ki) in experiment [1] is > 1000 nM; in experiment [2], > 500 nM.

Regarding `COc1ccc(NS(=O)(=O)c2ccc(I)cc2)cc1N1CCN(C)CC1`, the Ki came out at 114 nM in experiment [5]; 0.32 nM in experiment [6]; 27 nM in experiment [7]; 54 nM in [8]; 0.75 nM in experiment [9].

As to `c1ccc(Cc2nc3cc(N4CCNCC4)ccc3[nH]2)cc1`, the inhibition constant Ki is > 1000 nM in experiment [1] and > 500 nM in experiment [2].

For `c1ccc2cc(Cc3nc4ccc(N5CCNCC5)cc4[nH]3)ccc2c1`, the results for the Ki in experiment [1] and in [2] were > 1000 nM and > 500 nM, respectively.

In the case of `CN1CCN(c2cccc3[nH]c(C(=O)c4cccc5ccccc45)nc23)CC1`, the Ki in experiment [2] is > 500 nM.

For `CN1CCN(c2ccc3[nH]c(Cc4ccc5ccccc5c4)nc3c2)CC1`, the Ki in experiment [1] was > 1000 nM; in [2] it was > 500 nM.

Take `CN1CCN(c2cccc3[nH]c(Cc4ccccc4)nc23)CC1`: in [3], the result was inactive. Further, the inhibitory constant (Ki) in [1] was 66.8 nM; in [4], 16 nM; in experiment [2], > 500 nM.

Consider `O=C(c1nc2c(N3CCNCC3)cccc2[nH]1)c1cccc2ccccc12`, for which the result in experiment [3] was inactive. The Ki in experiment [1] is 13 nM; in experiment [4], 15 nM; in experiment [2] it was > 500 nM.

As usually defined, the Ki is a measure of affinity in units of concentration, obtained from inhibition or displacement.
